Test results as given in ChEMBL document CHEMBL2146398, “Novel interleukin-5 inhibitors based on hydroxyethylaminomethyl-4H-chromen-4-one scaffold” (Bioorg Med Chem, 2012).

The molecules below were run against T1, Interleukin-5 (Mus musculus) (UniProt P04401) (assay: Inhibition of IL-5 in mouse Y16 cells at 30 uM after 48 hrs by WST1 assay).
T1 sequence (whole entry): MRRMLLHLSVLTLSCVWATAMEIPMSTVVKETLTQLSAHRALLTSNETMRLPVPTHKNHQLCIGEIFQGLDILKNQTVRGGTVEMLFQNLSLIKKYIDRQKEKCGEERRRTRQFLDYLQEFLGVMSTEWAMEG
Type: cell-based
Procedure, shortened: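 IL-5-dependent pro-B Y16 cells cultured 48 h with 3 units/mL mIL-5, with or without test sample. Proliferation read as cell metabolism by WST-1 reduction. […] Values are means of three independent experiments.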

| SMILES | inhibition [%] |
| --- | --- |
| O=c1c(CN(CCO)c2ccccc2)coc2cccc(OCC3CCCCC3)c12 | 94.4 |
| O=c1c(CN(CCO)Cc2ccccc2)coc2cccc(OCC3CCCCC3)c12 | 94.8 |
| O=c1c(CN(CCO)C2CCCCC2)coc2cccc(OCC3CCCCC3)c12 | 94.5 |
| O=c1c(CN(CCO)CC2CCCCC2)coc2cccc(OCC3CCCCC3)c12 | 94.7 |
| O=c1c(CN(CCO)Cc2ccc(Cl)cc2)coc2cccc(OCC3CCCCC3)c12 | 93.4 |
| COc1ccc(CN(CCO)Cc2coc3cccc(OCC4CCCCC4)c3c2=O)cc1 | 94.1 |
| O=c1c(CN(CCO)Cc2ccncc2)coc2cccc(OCC3CCCCC3)c12 | 94 |
| O=c1c(CN(CCO)Cc2ccc(O)cc2)coc2cccc(OCC3CCCCC3)c12 | 93.7 |

Results, then the molecule that gave them:

| inhibition [%] | SMILES |
| --- | --- |
| 93.7 | CCCN(CCO)Cc1coc2cccc(OCC3CCCCC3)c2c1=O |
| 79.2 | CCN(CCO)Cc1coc2cccc(OCC3CCCCC3)c2c1=O |
| 94.3 | Cc1ccc(CN(CCO)Cc2coc3cccc(OCC4CCCCC4)c3c2=O)cc1 |
| 94 | CCCCN(CCO)Cc1coc2cccc(OCC3CCCCC3)c2c1=O |
| 90.2 | CC(C)N(CCO)Cc1coc2cccc(OCC3CCCCC3)c2c1=O |
| 56 | CN(CCO)Cc1coc2cccc(OCC3CCCCC3)c2c1=O |
